Assay [1] concerns the target T1, Muscarinic acetylcholine receptor (Rattus norvegicus) (UniProt P08482+P08483+P08485+P08911+P10980). Description: (§1) Ratio of Muscarinic acetylcholine receptor affinity (IC50) of test compound to that of disopyramide. It counts as protein assay. In outline:
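Muscarinic receptor binding by displacement of [³H]QNB, test compound at three to six concentrations in triplicate. IC50 from log probit analysis. Value expressed as IC50(test)/IC50(disopyramide).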

The species entered for assay [2] is Canis familiaris. Put plainly: Mean effective dose required to suppress ventricular ectopic rate in dog greater than or equal to 25% for a minimum duration of 10 min. It counts as functional. As to conditions: Canis lupus familiaris, Cardiac ventricle, read-out: MED.
For assay [3], the system named is Canis familiaris. Put plainly: Myocardial depression determined by monitoring the maximum rate of rise of left ventricular pressure in dog at 10 mg/kg dose. It counts as functional, Canis lupus familiaris, Heart left ventricle.
For assay [4], the target named is T1, Muscarinic acetylcholine receptor (Rattus norvegicus). Description: Ratio of Muscarinic acetylcholine receptor affinity (IC50) of test compound to that of disopyramide; 1/16. It counts as protein assay.
Assay [5] concerns Canis familiaris. Put plainly: Myocardial depression determined by monitoring the maximum rate of rise of left ventricular pressure in dog at 3 mg/kg dose. The class given is functional, Canis lupus familiaris, Heart left ventricle. In outline:
(§2)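 Closed-chest anesthetized dogs given compound intravenously at the stated dose; myocardial depression taken as percent decrease in maximum rate of rise of left ventricular pressure (max dP/dt), mean ± standard error of the mean over the dogs tested. ≤25% depression at the mean effective antiarrhythmic dose was deemed acceptable.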

Assay [6] deals with T1, Muscarinic acetylcholine receptor (Rattus norvegicus). The description is as §1. It counts as protein assay. The source holds these as a separate data set.
Assay [7] has the same target. Put plainly: Ratio of Muscarinic acetylcholine receptor affinity (IC50) of test compound to that of disopyramide; 1/2. It counts as protein assay.
For assay [8], the species on record is Canis familiaris. Put plainly: Mean effective dose required to suppress ventricular ectopic rate in dog greater than or equal to 25% for a minimum duration of 10 min; Side effects. It counts as functional, organism-based. As to conditions: Canis lupus familiaris; Cardiac ventricle.
The target in assay [9] is T1, Muscarinic acetylcholine receptor (Rattus norvegicus). Put plainly: Ratio of Muscarinic acetylcholine receptor affinity (IC50) of test compound to that of disopyramide; 1/4. It counts as protein assay.
Assay [10] is filed under the species Canis familiaris. Put plainly: Mean effective dose required to suppress ventricular ectopic rate in dog greater than or equal to 25% for a minimum duration of 10 min; Lethal. The class given is functional. As to conditions: Canis lupus familiaris, Cardiac ventricle, read-out: MED.
Assay [11] concerns the target T1, Muscarinic acetylcholine receptor (Rattus norvegicus). Description: Ratio of Muscarinic acetylcholine receptor affinity (IC50) of test compound to that of disopyramide; 1/6. It counts as protein assay.
Assay [12] relates to Canis familiaris. Description: Myocardial depression determined by monitoring the maximum rate of rise of left ventricular pressure in dog at 9 mg/kg dose. The class given is functional, Canis lupus familiaris, Heart left ventricle. In outline:
as §2

In assay [13] the target is T1, Muscarinic acetylcholine receptor (Rattus norvegicus). Description: Ratio of Muscarinic acetylcholine receptor affinity (IC50) of test compound to that of disopyramide; 1/24. The class given is protein assay.

As for `CC(C)N(CCC(C(N)=O)(c1ccccc1)c1ccccn1)C(C)C` (centres undefined) [DISOPYRAMIDE], in [1], the Ratio is 1. Besides, the minimal effective dose in the assay filed under Canis familiaris [2] was 10 mg/kg. The Decrease with Canis familiaris [3] stood at 56%.

`CC(C)N(CCC1(c2ccc(-c3ccccc3)cc2)CC2CCCCN2C1=O)C(C)C` (centres undefined): the Ratio in assay [4] came to 0.0625. For the same compound, the minimal effective dose in the assay listed under Canis familiaris [2] is 3 mg/kg. In the assay on Canis familiaris [5], this compound displayed a Decrease of 35%.

Regarding `CC(C)N(CCC1(c2ccccc2Cl)CC2CCCCN2C1=O)C(C)C` (centres undefined), the figures for the Ratio in assay [6] and in [7] were 1 and 0.5, respectively. In addition, the MED entry in the assay filed under Canis familiaris [8] is recorded as “Side effects”. The minimal effective dose in the assay filed under Canis familiaris [2] came out at 3.5 mg/kg.

Consider `CC(C)N(CCC(CCC1CCCCN1)(C(N)=O)c1ccccc1Cl)C(C)C` (centres undefined), for which the Ratio in [9] turned out to be 0.25. Moreover, in the assay filed under Canis familiaris [2], the minimal effective dose was determined as 12.5 mg/kg.

Regarding `CC(C)N(CCC(CCN1CCCCC1)(C(N)=O)c1ccccc1Cl)C(=O)c1ccccc1` (centres undefined), the results for the minimal effective dose in the assay listed under Canis familiaris [10] and in the assay listed under Canis familiaris [2] were 5 mg/kg and 2 mg/kg, respectively.

Take `CC(C)N(CCC1(c2ccccc2)CC2CCCCN2C1=O)C(C)C.Cl` (centres undefined): the Ratio in assay [11] is 0.167. Also, the minimal effective dose in the assay filed under Canis familiaris [2] worked out at 10 mg/kg.

Take `CC(=O)N(CCC(CCN1CCCCC1)(C(N)=O)c1ccccc1Cl)C(C)C` (centres undefined) [BIDISOMIDE]: the Decrease in the assay with Canis familiaris [12] came out at 20%. In the assay listed under Canis familiaris [2], the minimal effective dose stood at 9 mg/kg. The Ratio in assay [13] was 0.0417.

Source of the values: ChEMBL document CHEMBL1124007, “Synthesis and structure-activity relationships of a new series of antiarrhythmic agents: monobasic derivatives of disobutamide” (1988).
